From PubChem
FN deposit inh – inhibitors of fibronectin matrix deposition, primary screen, AH1F cells, Alexa488-fibronectin fluorescence, plate reader | AH1F fibroblasts, overnight | inhibition, % at 12.6 µM | 350,000 compounds, 0.086% hits | AID 743247, 2014;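 active = mean inhibition across replicates of 30% or more, regardless of how many single replicates reach that level; inconclusive = mean under 30% yet at least half of replicates reach 30%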;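 also: positive control wells lacked labelled fibronectin entirely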
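Material: AH1F fibroblast monolayer depositing Alexa488-labelled fibronectin into matrix | Input: 10000 AH1F cells/well | Medium: DMEM plus 2% serum, read in PBS | Reagent: Alexa488-fibronectin, 24 nM final in well | Compound dosing: One dose per compound, pinned | Schedule: 1 h adhesion, overnight exposure | Measured by: Fluorescence at 485 nm excitation, 525 nm emission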
EWS-Fli block – EWS/Fli-driven NR0B1 reporter inhibitors, primary screen, A673 cells, NR0B1 luciferase, luminescence, MLPCN library; viability-normalised; inhibition, % at 12.6 µM; 350,000 compounds, 0.67% hits; AID 651661, 2012;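 active = mean inhibition of at least 50% after viability correction, with every replicate also passing that limit; inconclusive = mean reaches 50% but only one of two replicates passes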;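 also: firefly luciferase signal divided by Alamar Blue viability fluorescence both relative to DMSO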
PAX8 reporter – inhibitors of PAX8-driven TPO luciferase reporter, primary screen, RMG-I cells, single concentration; SteadyGlo, 24 h; inhibition, % at 12.6 µM; AID 652154, 2013; 360,000 compounds, 1.2% hits;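 active = mean replicate inhibition at least 60% with every replicate also reaching 60%; inconclusive = only one of the two criteria is met; inactive = mean below 60% and not all replicates reaching 60%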;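 also: luciferase light reporting Pax8 driven TPO promoter activity; plate controls were median of neutral control wells for no effect and mitoxantrone controls for full effect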
AF4-AF9 inh – inhibitors of AF4 peptide binding to AF9, primary screen, biochemical, AlphaScreen, biotin-AF4 peptide, FLAG-AF9, single point | inhibition, % at 10 µM | 350,000 compounds, 0.47% hits | AID 651704, 2012;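 active = every replicate reaching a set inhibition limit, whatever the replicate mean, cut at about 25% in these data; inconclusive = mean inhibition reaches that limit but some replicates miss it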;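 also: 0% = plate neutral control median and 100% = total signal loss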
Target sequence (P42568 whole entry, looked up): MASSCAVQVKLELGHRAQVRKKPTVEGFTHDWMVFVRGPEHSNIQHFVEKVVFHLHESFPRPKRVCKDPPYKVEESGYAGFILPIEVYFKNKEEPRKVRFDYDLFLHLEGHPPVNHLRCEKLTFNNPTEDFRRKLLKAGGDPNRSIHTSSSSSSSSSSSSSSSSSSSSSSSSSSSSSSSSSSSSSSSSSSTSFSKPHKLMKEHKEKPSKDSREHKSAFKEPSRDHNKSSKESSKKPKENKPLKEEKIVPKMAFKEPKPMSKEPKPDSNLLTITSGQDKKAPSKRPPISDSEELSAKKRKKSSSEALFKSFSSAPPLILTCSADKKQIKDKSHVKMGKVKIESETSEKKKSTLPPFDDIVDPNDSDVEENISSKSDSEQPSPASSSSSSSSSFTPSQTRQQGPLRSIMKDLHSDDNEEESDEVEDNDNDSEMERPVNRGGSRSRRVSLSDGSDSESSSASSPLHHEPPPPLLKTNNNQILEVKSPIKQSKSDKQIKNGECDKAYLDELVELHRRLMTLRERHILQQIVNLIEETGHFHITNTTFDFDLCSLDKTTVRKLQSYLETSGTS
HIV Env fusion – inhibitors of HIV-1 Env-driven cell-cell fusion, primary screen, HeLa-JRFL effector, CEM21 target cells, luciferase; inhibition, % at 12.3 µM; AID 651610, 2012; 360,000 compounds, 1.1% hits;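 active = mean replicate inhibition score of at least 50 and every replicate individually at or above 50; inconclusive = only one of the two criteria met; inactive = mean below 50 and not all replicates reaching 50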;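 also: 0% = plate neutral controls and 100% = maraviroc near 300 nM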
Glyco luc inh – increase of ERlucT glycosylation luciferase signal, primary screen, N-linked glycosylation inhibitor project, D54 ERlucT cells, luminescence, set 2. reporter increase, % at 12.5 µM. D54 ERlucT glycosylation luciferase reporter, 24 h; percent of 100 nM tunicamycin response. 360,000 compounds, 0.23% hits;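 active = mean luciferase reporter signal, scaled so untreated is 0 and the glycosylation-blocking control 100, at or above a set limit in every replicate; inconclusive = mean reaches the limit but not every replicate does; inactive = mean below the limit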;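 also: luciferase carries N-glycosylation sites so blocking glycosylation raises the light; 0% = median of neutral control wells and 100% = median of 100 nM tunicamycin wells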
An asterisk follows results filed as active; u = inconclusive; x = no result given; ! = not active in a repeat; [ ] = another dose, or the depositor's remark. Shown are actives, neighbours in structure and some others; about 2.5% of the full set was active somewhere.

SMILES	FN deposit inh	EWS-Fli block	PAX8 reporter	AF4-AF9 inh	HIV Env fusion	Glyco luc inh
CCNC(=O)C[C@H]1C=C[C@@H](NC(=O)C2CCOCC2)[C@H](CO)O1	x	-5.2	-1.4	-1.0	5.1[16.7 µM]	x
O=C(N/N=C/c1ccc(OC(=O)c2ccc([N+](=O)[O-])cc2)cc1)c1cccnc1	x	-3.0	0.6	-0.9	9.9	-0.1
C[C@H](CO)N1C[C@H](C)[C@H](CN(C)C(=O)Nc2cccc3ccccc23)Oc2ccc(NC(=O)Nc3ccc(C(F)(F)F)cc3)cc2C1=O	x	-8.0	-22.7	x	56.5*[16.7 µM]	x
CO[C@H](CN(C)C(=O)Nc1ccc(F)cc1)[C@@H](C)CN(Cc1ccccc1Cl)[C@@H](C)CO	-3.7	0.9	x	0.1	x	x
COc1ccc(-c2cc(NC=O)c3ncc(-c4ccc(C(C)=O)cc4)n3c2)cn1	4.0	42.8	64.8*	3.9	-58.4	-0.4
O=C(C[C@@H]1C=C[C@@H](NC(=O)Cc2cccnc2)[C@@H](CO)O1)Nc1ccc(-c2ccccc2)cc1	4.2	x	-0.5	-3.0	x	x
Cc1cc(C)n(Cc2ccc(NC(=O)c3ccc(COc4ccccc4Br)cc3)cc2)n1	x	x	x	x	78.7*	-5.0
C[C@@H]1CCCCO[C@H](CN(C)C(=O)CCC(F)(F)F)[C@H](C)CN([C@H](C)CO)C(=O)c2cc(NC(=O)CCC(F)(F)F)ccc2O1	-3.8	-3.4	-2.9	-2.0	86.6*[16.7 µM]	x
CCc1cccc(NC(=O)CCCN2C(=O)NC(C)(C)C2=O)c1	8.9	-3.2	-3.4	-0.6	0.0	-0.1
C[C@H](CO)N1C[C@H](C)[C@@H](CN(C)Cc2ccc(C(F)(F)F)cc2)Oc2ccc(NS(=O)(=O)c3ccc(F)cc3)cc2CC1=O	x	17.7	82.8*	-1.0	42.2[16.7 µM]	x
CC(C)NC(=O)Nc1ccc2c(c1)CC(=O)N([C@@H](C)CO)C[C@@H](C)[C@@H](CN(C)S(=O)(=O)c1cccs1)O2	4.5	-13.1	4.9	-10.7	10.7[16.7 µM]	x
C[C@@H]1CN([C@@H](C)CO)C(=O)c2cc(NC(=O)Nc3ccc(F)cc3)ccc2O[C@@H]1CN(C)C(=O)Nc1cccc2ccccc12	10.4	16.0	74.8*	-0.3	x	x
Cc1ccc(S(=O)(=O)N(C)C[C@H]2OCCCC[C@H](C)Oc3ccc(NS(=O)(=O)c4ccc(Cl)cc4)cc3C(=O)N([C@@H](C)CO)C[C@@H]2C)cc1	-8.3	-25.6	88.8*	-0.5	6.5[16.7 µM]	x
COc1ccccc1CNC(=O)C[C@H]1C[C@@H]2c3cc(NC(=O)NC4CCCC4)ccc3O[C@@H]2[C@H](CO)O1	-0.9	0.3	22.7	-0.3	-4.6[16.7 µM]	x
COc1cccc(N(C(=O)CCl)C(C(=O)NCCc2ccccc2)c2cccs2)c1 (stereo not drawn)	18.6	x	x	x	65.2*	-6.8
COc1ccc(NC(=O)N(C)C[C@@H]2Oc3ccc(NS(=O)(=O)c4cccs4)cc3CC(=O)N([C@H](C)CO)C[C@@H]2C)cc1	-3.4	-2.0	9.4	x	3.0[16.7 µM]	x
Cc1ccc(S(=O)(=O)N(C)C[C@@H]2OCCCC[C@H](C)Oc3ccc(NC(=O)Nc4ccc5c(c4)OCO5)cc3C(=O)N([C@@H](C)CO)C[C@H]2C)cc1	-18.6	0.6	-13.8	-0.4	42.9[16.7 µM]	x
CN1C(=O)c2cc(NC(=O)c3cccs3)ccc2OC[C@@H]2O[C@@H](CC(=O)NCC3CC3)CC[C@H]21	-7.6	-1.1	2.7	x	-14.8[16.7 µM]	x
C[C@@H]1CCCCO[C@H](CN(C)C(=O)c2ccccc2)[C@@H](C)CN([C@@H](C)CO)C(=O)c2cc(NS(=O)(=O)c3cccs3)ccc2O1	-13.9	8.5	1.2	3.9	-58.9[16.7 µM]	x
Cc1ccccc1Nc1nc(N)nc(CCl)n1	26.8	61.3*	102.1*	-1.8	-41.6	4.0
O=C(N[C@H]1CC[C@H](CCNC(=O)c2ccccc2F)O[C@H]1CO)c1ccc2c(c1)OCO2	-2.6	6.2	1.1	0.8	-14.1[16.7 µM]	x
COc1ccccc1-c1nnc(Sc2nc([N+](=O)[O-])nn2C)o1	-12.3	x	x	x	126.3*	-15.9
C[C@H]1CN([C@@H](C)CO)C(=O)c2cc(NC(=O)CCCCCC(=O)Nc3ccccc3N)ccc2O[C@H]1CN(C)S(=O)(=O)c1ccccc1	x	22.3	x	-3.7	x	x
CN(C)CCNc1ccc2ncn3c4ccc(O)cc4c(=O)c1c23	6.5	-6.2	63.8*	33.8*	50.2	u
CSCc1cc(N2CCOCC2)nc(SCc2ccc(Cl)c(Cl)c2)n1	x	x	x	4.0	62.8*	-4.2
SMILES	FN deposit inh	EWS-Fli block	PAX8 reporter	AF4-AF9 inh	HIV Env fusion	Glyco luc inh
Cc1nn(C)c(C)c1CN(C)S(=O)(=O)c1ccc(F)cc1	x	x	x	x	x	-0.2
O=Nc1c2cc(-c3ccccc3)[nH]nc-2c2ccccc12	-0.7	62.9*	-85.7	-4.8	-145.5	-17.9
C[C@H]1CN([C@@H](C)CO)C(=O)Cc2cc(NS(=O)(=O)c3ccccc3)ccc2O[C@@H]1CN(C)S(=O)(=O)c1cn(C)cn1	x	-2.2	-23.4	0.5	3.4[16.7 µM]	x
C[C@@H]1CN([C@H](C)CO)C(=O)c2cc(NS(=O)(=O)c3cn(C)cn3)ccc2O[C@@H](C)CCCCO[C@@H]1CN(C)CC1CCCCC1	x	-3.6	-3.2	-5.0	-6.6[16.7 µM]	x
O=C(Nc1ccc([N+](=O)[O-])cc1)C(=O)Nc1cccc(C(=O)O)c1	-1.4	90.8*	101.4*	-27.0	115.1*	-13.5
O=C(Oc1c(CN2CCOCC2)cc(Cl)c2cccnc12)c1cccs1	-0.9	27.3	71.3*	5.0	15.2	-10.0
C=C(C)c1nc(Oc2ccccc2)nc(Oc2ccccc2)n1	x	42.1	97.3*	-57.0	3.5	2.0
Cc1cc(OCC(=O)NCC(c2cccs2)N2CCOCC2)ccc1C(C)C (stereo not drawn)	-3.3	10.4	3.1	2.3	58.6*	-2.7
COc1ccccc1C#Cc1ccc2c(c1)O[C@@H](CN(C)Cc1cccnc1)[C@H](C)CN([C@@H](C)CO)S2(=O)=O	13.1	15.4	68.1*	0.5	x	x
COc1ccc(/C=N/NC(=O)c2[nH]c3ccc(Br)cc3c2-c2ccccc2)c(C(=O)O)c1OC	8.4	6.8	2.0	1.8	6.7	2.6
COc1ccc(NC(=O)N2CC[C@@H]3[C@H]2c2cc(-c4ccc(F)cc4)ccc2N(C)[C@H]3CO)cc1	1.9	-5.9	71.0*	9.4	x	x
O=C(Cc1ccncc1)N[C@H]1CC[C@@H](CCn2cc(-c3ccccc3F)nn2)O[C@@H]1CO	2.5	3.1	-2.3	0.1	71.9*[16.7 µM]	x
C[C@@H]1CCCCO[C@@H](CN(C)C(=O)Nc2ccccc2)[C@H](C)CN([C@H](C)CO)C(=O)c2cc(NC(=O)CCC(F)(F)F)ccc2O1	8.3	7.0	15.0	-1.8	65.7*[16.7 µM]	x
CN1C(=O)c2cc(NC(=O)c3cccc(C(F)(F)F)c3)ccc2OC[C@@H]2O[C@H](CC(=O)O)CC[C@@H]21	-26.1	1.8	-2.1	0.2	-2.8[16.7 µM]	x
NCC[C@H]1CC[C@@H](NS(=O)(=O)Cc2ccccc2)[C@H](CO)O1	2.9	-3.0	-9.5	0.8	-6.5[16.7 µM]	x
